In ChEMBL document CHEMBL2040749, “Novel polycyclic 'cage'-1,2-diamines as potential anti-tuberculosis agents” (2012):

What follows are compounds tested on Mycobacterium tuberculosis (assay: Antitubercular activity against Mycobacterium tuberculosis H37Rv ATCC 25177after 21 days by BACTEC MGIT 960 method). Settings: 504 h.
Assay type: functional
Summary of the method: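 Compounds dissolved in 100% methanol (10 mg/mL stock), sonicated, filter-sterilised, diluted in sterile water; twofold serial dilutions, working range 8 to 0.125 µg/mL. Strains grown in Middlebrook 7H9 + OADC at 37 °C; inoculum adjusted to McFarland 1, diluted tenfold to 10^5 CFU/mL into MGIT tubes. Drug-free control received a 1:100 inoculum. MIC is the lowest dilution negative when the control turns positive. Triplicate.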

Structure (SMILES)	MIC
CC(C)=CCC/C(C)=C/CNCCNC1C2CC3CC(C2)CC1C3.Cl.Cl (stereo not drawn)	0.5 µg/mL
CC(C)=CCC/C(C)=C/CNC(=O)CN1[C@H]2C3C4CC5C6C4C2C6[C@@]1(O)C53 (mixture of isomers)	1 µg/mL
CC(C)=CCC/C(C)=C/CNCC(=O)N[C@]12O[C@H]3C4C5CC(C6C5C3C61)C42 (mixture of isomers)	1 µg/mL
CC(C)=CCC/C(C)=C/CNCCN[C@@H]1C2C3CC4C5C3CC2C5C41.Cl.Cl (mixture of isomers)	1 µg/mL
CC(C)=CCC/C(C)=C/CNCCN[C@]12O[C@H]3C4C5CC(C6C5C3C61)C42.Cl.Cl (mixture of isomers)	1 µg/mL
CC(C)=CCC/C(C)=C/CNCCN[C@@H]1C2C3CC4C5C3C1C5[C@@H](O)C42.Cl.Cl (mixture of isomers)	0.5 µg/mL
CC(C)=CCC/C(C)=C/CNCCN1[C@H]2C3C4CC5C6C4C2C6[C@@]1(O)C53.Cl.Cl (mixture of isomers)	1 µg/mL
CC(C)=CCC/C(C)=C/CNCCNC1C2C3CC4C5CC(C42)C1C53.Cl.Cl (racemic)	0.5 µg/mL
